The values that follow come from ChEMBL document CHEMBL1121685, “Development of new mitomycin C and porfiromycin analogues” (J Med Chem, 1981).

Data set [1] relates to Mus musculus. Kind of data set: Effect of compound on total white blood cell count in BDG1 male mice, after intraperitoneal administration at a dose of 12.8 mg/kg on day 5. The class given is functional. In a few lines:
(§1)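 BDG₁ male mice received a single ip dose on day 0. The dose series topped out at the LD₅₀ level, or at twice the optimal dose for some agents. Total white blood cell count was taken on days 3, 5 and 7 and expressed as % change from untreated controls. Significance was set at p ≤ 0.05 or p ≤ 0.01.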

Data set [2] concerns Mus musculus. The data set can be described thus: Effect of compound on total white blood cell count in BDG1 male mice, after intraperitoneal administration at a dose of 12.8 mg/kg on day 3. The class given is functional. Put shortly: as §1
Data set [3] is described as follows: Therapeutic ratio is expressed as ratio of optimal dose and minimum effective dose. The class given is ADME. The following applies: mouse; read-out: TR. In a few lines: (§2)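 10⁶ P-388 ascites cells implanted ip in CDF₁ female mice. Six mice per dose, 10 saline-injected controls, and a concurrent mitomycin C reference group. %T/C = median survival time of treated/control × 100. MED is the lowest dose giving %T/C > 125. Therapeutic ratio = optimal dose/MED.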

In data set [4] the test system is Mus musculus. Kind of data set: Effect of compound on total white blood cell count in BDG1 male mice, after intraperitoneal administration at a dose of 25.6 mg/kg on day 5 (highest dose was twice the optimal dose). The class given is functional.
Data set [5] has as its system Mus musculus. The data set can be described thus: Effect of compound on total white blood cell count in BDG1 male mice, after intraperitoneal administration at a dose of 25.6 mg/kg on day 3 (highest dose was twice the optimal dose). The class given is functional.
Data set [6] concerns Mus musculus. Kind of data set: Minimum effective dose that show activity against P-388 murine leukemia cells in CDF1 female mice, after intraperitoneal administration (optimal dose is 12.8 mg/kg). The class given is functional. The following applies: P388, ip, read-out: MED. Put shortly:
as §2

In data set [7] the test system is Mus musculus. The data set can be described thus: Antitumor activity against P-388 murine leukemia cells in CDF1 female mice after intraperitoneal administration at the specified optimal dose of 12.8 mg/kg. The class given is functional.
For data set [8], the system named is Mus musculus. Kind of data set: Effect of compound on total white blood cell count in BDG1 male mice, after intraperitoneal administration at a dose of 25.6 mg/kg on day 7 (highest dose was twice the optimal dose). The class given is functional.
Data set [9] relates to Mus musculus. Kind of data set: Effect of compound on total white blood cell count in BDG1 male mice, after intraperitoneal administration at a dose of 12.8 mg/kg on day 7. The class given is functional. In a few lines: (§3)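 Single ip dose given on day 0 to BDG1 male mice over a descending dose series. Total white blood cell count is expressed as % change from untreated control on days 3, 5 and 7. Significance is flagged at p ≤ 0.05 and p ≤ 0.01.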

In data set [10] the test system is Mus musculus. The data set can be described thus: Effect of compound on total white blood cell count in BDG1 male mice, after intraperitoneal administration at a dose of 2.98 mg/kg on day 3. The class given is functional. Put shortly:
as §3

In data set [11] the test system is Mus musculus. The data set can be described thus: Minimum effective dose that show activity against P-388 murine leukemia cells in CDF1 female mice, after intraperitoneal administration (optimal dose is 3.2 mg/kg). The following applies: P388, ip, read-out: MED. The class given is functional. Put shortly: as §2
Data set [12] deals with Mus musculus. Kind of data set: Effect of compound on total white blood cell count in BDG1 male mice, after intraperitoneal administration at a dose of 5.3 mg/kg on day 3. The class given is functional. Put shortly: (§4)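 Single ip dose given on day 0 to BDG₁ male mice. Total white blood cell count measured on days 3, 5 and 7, expressed as % change from control. Highest dose was at the LD₅₀, or at twice the optimal dose where so footnoted. Significance reported at p ≤ 0.05 and p ≤ 0.01. D marks death of one or more mice.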

Data set [13] relates to Mus musculus. The data set can be described thus: Effect of compound on total white blood cell count in BDG1 male mice, after intraperitoneal administration at a dose of 5.3 mg/kg on day 5. The class given is functional. In a few lines: as §4
Data set [14] relates to Mus musculus. The data set can be described thus: Effect of compound on total white blood cell count in BDG1 male mice, after intraperitoneal administration at a dose of 2.24 mg/kg on day 5. The class given is functional. In a few lines:
as §3

Data set [15] relates to Mus musculus. Kind of data set: Effect of compound on total white blood cell count in BDG1 male mice, after intraperitoneal administration at a dose of 2.98 mg/kg on day 5. The class given is functional. In a few lines:
as §3

The test system of data set [16] is Mus musculus. Kind of data set: Effect of compound on total white blood cell count in BDG1 male mice, after intraperitoneal administration at a dose of 2.98 mg/kg on day 7. The class given is functional. Put shortly: as §3
Data set [17] has as its system Mus musculus. Kind of data set: Effect of compound on total white blood cell count in BDG1 male mice, after intraperitoneal administration at a dose of 3.98 mg/kg on day 5. The class given is functional. Put shortly:
as §3

Data set [18] concerns Mus musculus. The data set can be described thus: Effect of compound on total white blood cell count in BDG1 male mice, after intraperitoneal administration at a dose of 3.98 mg/kg on day 7. The class given is functional. Put shortly:
as §3

Data set [19] relates to Mus musculus. Kind of data set: Antitumor activity against P-388 murine leukemia cells in CDF1 female mice after intraperitoneal administration at the specified optimal dose of 3.2 mg/kg. The class given is functional.
In data set [20] the test system is Mus musculus. Kind of data set: Effect of compound on total white blood cell count in BDG1 male mice, after intraperitoneal administration at a dose of 5.3 mg/kg on day 7. The class given is functional. Put shortly:
as §4

The subject of data set [21] is Mus musculus. Kind of data set: Effect of compound on total white blood cell count in BDG1 male mice, after intraperitoneal administration at a dose of 2.24 mg/kg on day 3. The class given is functional. In a few lines: as §3
In data set [22] the test system is Mus musculus. Kind of data set: Effect of compound on total white blood cell count in BDG1 male mice, after intraperitoneal administration at a dose of 2.24 mg/kg on day 7. The class given is functional. Put shortly: as §3
For data set [23], the system named is Mus musculus. The data set can be described thus: Effect of compound on total white blood cell count in BDG1 male mice, after intraperitoneal administration at a dose of 3.98 mg/kg on day 3. The class given is functional. In a few lines: as §3

Molecules are shown by their SMILES.

With `COC12[C@@H]3N[C@@H]3CN1C1=C(C(=O)C(NCc3cccs3)=C(C)C1=O)[C@@H]2COC(N)=O` (some centres undefined), the Change in the data set on Mus musculus [1] was -5%; with Mus musculus [2] it was -26%; with Mus musculus [4], -33%; in the data set with Mus musculus [5], -32%; with Mus musculus [8] it was -11%; in the data set with Mus musculus [9], -2%. In [3], the selectivity ratio turned out to be 4. Besides, in the data set with Mus musculus [6], the minimal effective dose worked out at 3.2 mg/kg. For the same compound, the T/C in the data set with Mus musculus [7] is 167%.
Consider `COC12[C@@H](COC(N)=O)C3=C(C(=O)C(C)=C(N4CC4)C3=O)N1C[C@@H]1[C@H]2N1C` (some centres undefined), for which the Change in the data set with Mus musculus [10] is reported as 5%; in the data set with Mus musculus [12], -15%; in the data set with Mus musculus [13], -20%; with Mus musculus [14], 11%; in the data set with Mus musculus [15], 25%; in the data set on Mus musculus [16] it was 31%. Further, the Change in the data set on Mus musculus [17] is -17%; in the data set on Mus musculus [18] it was 7%; in the data set on Mus musculus [20], -13%; with Mus musculus [21], 1%; with Mus musculus [22], 39%; in the data set with Mus musculus [23], -12.3%. For the same compound, in the data set with Mus musculus [11], the minimal effective dose amounted to 0.2 mg/kg. Further, the selectivity ratio in data set [3] was determined as 16. Moreover, the T/C with Mus musculus [19] is 248%.
